Source: ChEMBL document CHEMBL1137577, “Inhibitors of the interaction of a thyroid hormone receptor and coactivators: preliminary structure-activity relationships” (J Med Chem, 2007)
≈ marks a conversion by molar mass, not a printed value. Where “and” joins values, the source holds several entries; their conditions need not be identical. Equal values may be shown once.

Tests used:
[1] = target: T1, Thyroid hormone receptor alpha (Homo sapiens, UniProt P10827); assay: Displacement of labeled SRC2-2 from human TRalpha by FP assay
T1 sequence (P10827 whole entry): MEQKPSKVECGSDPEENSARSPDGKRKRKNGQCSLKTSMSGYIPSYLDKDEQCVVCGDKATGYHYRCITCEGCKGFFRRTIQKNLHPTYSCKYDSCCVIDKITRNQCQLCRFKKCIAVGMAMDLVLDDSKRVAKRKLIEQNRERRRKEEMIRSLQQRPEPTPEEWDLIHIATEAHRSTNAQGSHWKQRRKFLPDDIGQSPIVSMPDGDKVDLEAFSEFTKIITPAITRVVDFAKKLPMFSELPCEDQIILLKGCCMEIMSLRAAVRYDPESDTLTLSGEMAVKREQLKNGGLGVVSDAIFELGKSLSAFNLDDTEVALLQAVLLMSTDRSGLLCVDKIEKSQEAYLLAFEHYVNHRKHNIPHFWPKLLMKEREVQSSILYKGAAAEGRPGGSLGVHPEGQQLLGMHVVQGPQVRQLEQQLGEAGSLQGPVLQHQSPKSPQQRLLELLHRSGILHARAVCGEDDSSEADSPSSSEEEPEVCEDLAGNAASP

[2] = target: T2, Thyroid hormone receptor beta (Homo sapiens, UniProt P10828); assay: Displacement of labeled SRC2-2 from human TRbeta expressed in BL21 (DE3) cells FP assay; assay type: cell-based
T2 sequence (P10828 whole entry): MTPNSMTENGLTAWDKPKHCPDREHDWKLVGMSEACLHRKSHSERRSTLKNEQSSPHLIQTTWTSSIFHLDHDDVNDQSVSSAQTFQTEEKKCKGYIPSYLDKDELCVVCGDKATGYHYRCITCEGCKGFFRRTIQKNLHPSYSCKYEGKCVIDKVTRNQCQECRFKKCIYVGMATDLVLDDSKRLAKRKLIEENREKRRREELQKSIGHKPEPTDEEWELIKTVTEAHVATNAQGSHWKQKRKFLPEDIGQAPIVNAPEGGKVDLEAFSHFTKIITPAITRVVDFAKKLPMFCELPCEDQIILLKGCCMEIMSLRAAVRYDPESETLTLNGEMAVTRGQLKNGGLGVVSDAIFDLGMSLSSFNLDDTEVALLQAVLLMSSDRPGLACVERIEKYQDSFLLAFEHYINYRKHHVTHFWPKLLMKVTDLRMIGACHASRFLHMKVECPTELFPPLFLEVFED
How it was run: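 Competitive fluorescence polarization. Assay liquid was PBS containing 5% DMSO. For TRβ, hTRβ1 LBD (His6, T209-D461) was expressed in BL21 (DE3).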

[3] = tested on: ARO; assay: Cytotoxicity against human ARO cells after 48 hrs by MTS assay; assay type: functional; details: read-out: LD50 (the source's name)
[4] = physchem; details: PBS
[5] = Permeability across artificial membrane at pH 7.4 by PAMPA assay
[6] = tested on: U2OS; assay: Cytotoxicity against human U2OS cells after 48 hrs by MTS assay; assay type: functional; details: read-out: LD50 (the source's name)

| Structure (SMILES) | IC50 [1] | IC50 [2] [µM] | CC50 ([3]; Homo sapiens, ARO, 48 h) [µM] | solubility [4] [µM] | permeability [5] | CC50 ([6]; Homo sapiens, U2OS, 48 h) [µM] | Papp [5] [×10⁻⁶ cm/s] | CC50 [3] | CC50 [6] [µM] |
| --- | --- | --- | --- | --- | --- | --- | --- | --- | --- |
| CCCCCCc1ccc(C(=O)C2CO2)cc1 (centres undefined) | 47.7 µM | 23.1 | > 200 | 204 (≈ 47.4 µg/mL) | 1117 10^-6 cm/s | 58 |  |  |  |
| CCCCCCc1ccc(C(=O)CCN(CCCC)CCCC)cc1 | 6.9 µM | 4.2 | 5.4 | 152 (≈ 52.5 µg/mL) |  | 25.5 |  |  |  |
| CCCCCCc1ccc(C(=O)CCN(C)CCO)cc1 | 3 µM | 1.6 | 13.2 | 97 (≈ 28.3 µg/mL) |  | 13.2 |  |  |  |
| C=C(C)C(=O)c1ccc(CCCCCCC)cc1 | 52.9 µM | 23.2 | 10.7 | 37 (≈ 9.04 µg/mL) |  | 18.7 | 43 |  |  |
| C=CC(=O)c1ccc(CCCC)cc1 | 71 µM | 66 | 9.9 |  |  | 25.6 |  |  |  |
| C=CC(=O)Nc1ccc(CCCCCC)cc1 | 21.6 µM | 17.9 | 113 | 47 (≈ 10.9 µg/mL) |  | 66.5 | 833 |  |  |
| CCCCCCc1ccc(C(=O)CCN(C)CCc2ccccc2)cc1 | 3.6 µM | 1.5 | 2.5 | 15 (≈ 5.27 µg/mL) |  | 18.4 |  |  |  |
| C/C=C/C(=O)Nc1ccc(CCCCCC)cc1 | > 100 µM | > 100 | > 200 | 42 (≈ 10.3 µg/mL) |  | > 200 | 432 |  |  |
| C=CC(=O)Oc1ccccc1CCCCCC | 39.1 µM | 8.2 | 14.6 |  |  | 19.4 |  |  |  |
| C=CC(=O)Oc1ccc(CCC)cc1 | > 100 µM | 61 | 4.8 |  |  | 121 |  |  |  |
| CCCCCCc1ccc(C(=O)CF)cc1 | > 100 µM | > 100 | 2.4 | 95 (≈ 21.1 µg/mL) |  | 69 |  |  |  |
| C=CC(=O)[C@H]1CC[C@H](CC(C)(C)C)CC1 | 75.6 µM | 69.1 | 92.8 |  |  | 50.2 |  |  |  |
| C=CC(=O)c1ccc(CCCCCCCC)cc1 | 21.4 µM | 11.4 | 111 |  |  | 50.5 |  |  |  |
| C=CC(=O)c1ccc(CC(C)(C)C)cc1 | 69.6 µM | 43.5 | 5.8 |  |  | 27.5 |  |  |  |
| CCCCCCCc1ccc(C(=O)C=C(C)C)cc1 | > 100 µM | > 100 | > 200 | 24 (≈ 6.2 µg/mL) |  | > 200 |  |  |  |
| C=CC(=O)c1ccc(CCCCCC)cc1 | 28.1 µM and 45.2 µM |  |  | 36 (≈ 7.79 µg/mL) |  | 10.1 | 38 | 4.5 µM and 29.5 µM | 18.8 |
| CCCCCCc1ccc(NC(=O)/C=C/c2ccccc2)cc1 | > 100 µM | > 100 |  |  |  |  |  |  |  |
| C=C(CC(=O)Nc1ccc(CCCCCC)cc1)C(=O)O | > 100 µM | > 100 | 183 | 286 (≈ 82.8 µg/mL) |  | 124 | 57 |  |  |
| CCCCCCc1ccc(C(=O)CCN(C)Cc2ccco2)cc1 | 22.6 µM | 12.1 |  |  |  |  |  |  |  |
| C/C=C(\C)C(=O)c1ccc(CCCCCCC)cc1 | > 100 µM | > 100 | > 200 | 36 (≈ 9.3 µg/mL) |  | > 200 |  |  |  |
| CCCCCCc1ccc(NC(=O)/C=C\C(=O)O)cc1 | 17.5 µM | 20.3 | > 200 | 418 (≈ 115 µg/mL) |  | 148 |  |  |  |

| Structure (SMILES) | IC50 [1] | IC50 [2] [µM] | CC50 ([3]; Homo sapiens, ARO, 48 h) [µM] | solubility [4] [µM] | permeability [5] | CC50 ([6]; Homo sapiens, U2OS, 48 h) [µM] | Papp [5] [×10⁻⁶ cm/s] | CC50 [3] | CC50 [6] [µM] |
| --- | --- | --- | --- | --- | --- | --- | --- | --- | --- |
| CCCCCCc1ccc(C(=O)CC)cc1 | > 100 µM | > 100 |  |  |  |  |  |  |  |
| C=CC(=O)c1ccc(CCCCC)cc1 | 60.9 µM | 33.9 | 20 |  |  | 22.7 |  |  |  |
| CCCCCCc1ccc(C(=O)CCCBr)cc1 | > 100 µM | > 100 | 28.7 | 26 (≈ 8.09 µg/mL) |  | 25.3 | 58 |  |  |
| C#CC(=O)Nc1ccc(CCCCCC)cc1 | 68.9 µM | 35.1 | 8 | 60 (≈ 13.8 µg/mL) |  | 17.1 | 621 |  |  |
| CCCCCCc1ccc(C(=O)CCN2CCOCC2)cc1 | 4.1 µM | 2.7 | 7.2 | 110 (≈ 33.4 µg/mL) | 1210 10^-6 cm/s | 20.8 |  |  |  |
| CCCCCCc1ccc(C(=O)CCN(C2CCCCC2)C2CCCCC2)cc1 | 16.5 µM | 12.7 |  |  |  |  |  |  |  |
| CCCCCCCc1ccc(C(=O)/C=C/c2ccccc2)cc1 | > 100 µM | > 100 | > 200 | 30 (≈ 9.19 µg/mL) |  | 57 |  |  |  |
| CCCCCCc1ccc(NC(=O)C=C(C)C)cc1 | > 100 µM | > 100 | > 200 | 37 (≈ 9.6 µg/mL) |  | > 200 | 98 |  |  |
| CCCCCCc1ccc(C(=O)CCNCCC)cc1 | 25.8 µM | 15.2 | 107 | 354 (≈ 97.5 µg/mL) |  | 160 | 254 |  |  |
| CCCCCCc1ccc(C(=O)/C=C\C(=O)O)cc1 | 19.2 µM | 17.7 | 5.5 | 252 (≈ 65.6 µg/mL) |  | 57.4 | 66 |  |  |
| CCCCCCc1ccc(C(=O)CCN2CCC(C(=O)OC)CC2)cc1 | 6.3 µM | 3.9 | 8.2 | 27 (≈ 9.71 µg/mL) |  | 19.7 | 145 |  |  |
| CCCCCCc1ccc(C(=O)CCBr)cc1 | 4.2 µM | 3 | 40.1 | 85 (≈ 25.3 µg/mL) |  | 17 |  |  |  |
| C=CC(=O)Oc1ccc(CCCCC)cc1 | > 100 µM | 55.8 | 21.2 |  |  | 36.5 |  |  |  |
| CCCCCCc1ccc(C(=O)CCN(C)C)cc1 | […] | 4.3 |  |  |  |  |  |  |  |
| CCCCCCc1ccc(NC(=O)CCC(=O)O)cc1 | > 100 µM | > 100 |  |  |  |  |  |  |  |
| CCCCCCc1ccc(C(=O)CCl)cc1 | 47.7 µM | 23.1 |  |  |  |  |  |  |  |
| C/C=C/C(=O)c1ccc(CCCCCCC)cc1 | 18.9 µM | 7.6 | 1.4 | 41 (≈ 10 µg/mL) |  | 11.6 | 7 |  |  |
| CCCCCCc1ccc(C(=O)CCN(C(C)C)C(C)C)cc1 | 4.1 µM | 2 | 15.4 | 55 (≈ 17.5 µg/mL) |  | 20.7 |  |  |  |
| C#CC(=O)Oc1ccc(CCCCCC)cc1 | 16.7 µM | 6.2 | 7.9 | 18 (≈ 4.15 µg/mL) |  | 13.9 | 21 |  |  |
| CCCC(=O)Nc1cccc2c1CCCC2 | 85.3 µM | 69.8 | 54.7 |  |  | 101 |  |  |  |
| C=CC(=O)c1ccc(CCCCCCC)cc1 | 23 µM | 10.5 | 69.2 |  |  | 36.7 |  |  |  |
